Compound activity deposited in PubChem by The Scripps Research Institute Molecular Screening Center.
Sampled rows, rich in hits. Any-hit rate of the full collection: about 1.8%.
SIAE inh – blocks human sialic acid acetylesterase; Q9HAT2; SIAE FP-Rh probe binding, fluorescence polarization; inhibition, % at 9.66 µM; actives 0.69% (n = 370,000); AID 1053197;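 active = inhibition above a cutoff: mean of compounds within the control limits plus 3 SD of those, cut at about 17% in these data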
DDE Tn7 FP inh – DD(E)-Tn7 binding inhibition, primary FP screen; FP displacement of FITC-Tn7 peptide from fibrin DD(E); 0% = median of compound wells per plate; inhibition, % at 8.3 µM; actives 0.13% (n = 370,000);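 active = inhibition above the mean of compounds falling within the control limits plus 3 SD of them, cut at about 14% in these data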
Target sequence (P02675 whole entry, looked up): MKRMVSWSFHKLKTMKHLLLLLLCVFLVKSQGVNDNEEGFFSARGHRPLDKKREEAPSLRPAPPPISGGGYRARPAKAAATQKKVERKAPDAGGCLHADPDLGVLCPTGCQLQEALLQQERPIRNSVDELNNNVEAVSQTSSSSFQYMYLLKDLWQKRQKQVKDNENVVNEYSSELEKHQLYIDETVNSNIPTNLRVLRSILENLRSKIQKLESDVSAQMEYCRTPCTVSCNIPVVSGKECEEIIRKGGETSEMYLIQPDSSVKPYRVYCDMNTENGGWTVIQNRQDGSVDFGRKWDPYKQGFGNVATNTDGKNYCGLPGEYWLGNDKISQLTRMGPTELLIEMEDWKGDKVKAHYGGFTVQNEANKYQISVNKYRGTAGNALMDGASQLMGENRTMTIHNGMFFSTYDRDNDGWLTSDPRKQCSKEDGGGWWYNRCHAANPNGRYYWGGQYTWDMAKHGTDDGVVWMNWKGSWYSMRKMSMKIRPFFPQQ
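Assay system: human fibrin DD(E) protein / Input: 2 µM fibrin DD(E) / Benchmarks: high control of 10 µM Aha-Tn7 peptide / Measured by: fluorescence polarization of the labelled Tn7 tracer / Medium: Tris buffer with calcium and detergent, pH 7.8 / Timing: 10 min compound pre-incubation, 3 h probe incubation at room temperature / Repeats: one replicate per compound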
DDE Tn6 FP inh – inhibitors of Tn6 peptide binding to human fibrin DD(E) | Fibrin DD(E) TRITC-Tn6 fluorescence polarization displacement | inhibition, % at 8.3 µM | AID 720509 | actives 0.21% (n = 370,000) | P02675;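 active = inhibition above a per-campaign cutoff: mean of compounds within control limits plus 3 SD, cut at about 15% in these data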
mABHD4 FP – ABHD4 (mouse) inhibition, primary FP screen. AID 720543. purified mABHD4, FP-Rh probe fluorescence polarization. inhibition, % at 8.92 µM. actives 0.54% (n = 370,000);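 active = inhibition exceeding the mean over every tested compound plus 3 SD, cut at about 30% in these data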
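assay system = mABHD4 protein | compound dosing = single nominal dose of 8.92 µM, 0.89% DMSO final | read-out basis = percent inhibition of probe binding, normalized to plate controls | schedule = Enzyme–compound pre-incubation 45 min, then probe 60 min, both 25 °C | detection = fluorescence polarization, excitation 525 nm, emission 598 nm, BODIPY TMR filters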
HTRA1 inh – HTRA1 (human) protease inhibition | Q92743 | AID 504803 | actives 0.5% (n = 340,000) | recombinant HTRA1, FP-rhodamine activity-based probe, fluorescence polarization | inhibition, % at 5.96 µM; in the data active = inhibition above about 36%
TCR-CD3 inh – inhibitors of human TCR-CD3 interaction; actives 0.37% (n = 360,000); inhibition, % at 9.4 µM; TAMRA-labeled TCR probe fluorescence, biochemical; in the data active = inhibition above about 19%;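 note: recombinant mutant TCR 2C K166C tagged with TAMRA read by polarization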
SIAE inh conf – confirmation of human SIAE inhibitors. inhibition, % at 9.66 µM. shares compounds with SIAE inh. AID 1117263. SIAE FP-Rh activity-based probe, fluorescence polarization. actives 13% (n = 2,300);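 active = mean inhibition of the replicates above the hit cutoff set in the primary screen, cut at about 17% in these data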;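 note: inhibitors lower polarization as more probe stays unbound to SIAE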
Numbers stand for hits; i = inactive; nt = no result given.

SMILES	SIAE inh	DDE Tn7 FP inh	DDE Tn6 FP inh	mABHD4 FP	HTRA1 inh	TCR-CD3 inh	SIAE inh conf
COc1ccccc1NC(=O)c1cc2c(CO)cnc(C)c2oc1=Nc1cc(OC)c(OC)c(OC)c1	18	i	i	i	i	i	i
Cc1ccc(NS(=O)(=O)c2ccc3c(c2)C(=O)c2ccccc2C3=O)c(C)c1	18	i	i	i	i	i	i
O=[N+]([O-])c1ccc(-c2nc3ccc([N+](=O)[O-])cc3[nH]2)cc1	18	i	i	i	i	i	i
COC(=O)Nc1ccc(S(=O)(=O)N2CCCC(C(=O)O)C2)cc1 (stereo not drawn)	19	i	i	i	i	i	i
Nc1ccc(-c2nc3ccc(N)cc3[nH]2)cc1	25	i	i	i	i	i	i
CC(=O)N/C(=C\c1ccccc1)C(=O)OCC(=O)Nc1ccc(C)c(S(=O)(=O)N(C)C)c1	21.4	i	i	i	i	i	i
c1ccc(-c2c[nH]c3[n+]2CCCCC3)cc1	18.8	i	i	i	i	i	i
O=C(NC1CCCCC1)c1ccc(S(=O)(=O)N2CCCCC2)cc1	i	i	i	i	i	i	nt
COCCNC(=O)C(c1ccc(O)cc1)N(Cc1ccccc1)C(=O)CCC(=O)Nc1ccccn1 (stereo not drawn)	20	i	i	i	i	i	i
CC(Oc1cc2oc(=O)c3c(c2cc1Cl)CCC3)C(=O)N1C[C@H]2C[C@@H](C1)c1cccc(=O)n1C2 (stereo partly drawn)	18	i	i	i	i	i	i
COCc1[nH]nc2c1C(c1ccc(C)cc1)NC2=O (stereo not drawn)	i	i	i	i	nt	i	nt
N#CCCCc1cn(-c2cccc(-c3noc4c3C(=O)N(CC(=O)N3CCOCC3)CC4)c2)nn1	i	i	i	i	nt	nt	nt
COCc1cc(C)nc(SCC(=O)Nc2ccc3c(c2)OCO3)c1C#N	17	i	i	i	i	i	i
Cc1nc2ccc(-c3nc4ccc(N)cc4[nH]3)cc2[nH]1	i	i	i	i	i	i	nt
Cc1cc(-c2n[nH]c(=S)n2N=Cc2c3ccccc3cc3ccccc23)n[nH]1	i	i	i	i	nt	nt	nt
C[C@@H]1OC(C2CCCCC2)N(C)[C@H]2C[C@H]3c4cc(N5CCOCC5)ccc4CCN3C[C@@H]12 (stereo partly drawn)	i	i	i	i	nt	nt	nt
NNC(=O)c1cc2ccccc2cc1O	18	i	i	i	i	i	i
CC1Cc2ccccc2N1CC(=O)c1c(N)n(Cc2ccccc2)c(=O)n(C)c1=O (stereo not drawn)	i	i	i	i	i	i	nt
COC(=O)C1CCN(C(=O)c2ccc(OC)c(S(=O)(=O)N3CCCc4ccccc43)c2)CC1	i	i	i	i	i	i	nt
Cc1ccc(NS(=O)(=O)c2ccccc2Cl)c2c1CC(C)(C)O2	i	i	i	i	i	i	nt
C#CCCCN([C@H](C(=O)OC)C(C)C)S(=O)(=O)c1ccccc1Br	i	i	i	i	nt	nt	nt
Cc1ccc(NC(=S)NNC(=O)CSc2nc3sc4c(c3c(=O)n2-c2ccccc2)CCCC4)cc1	i	i	i	i	nt	nt	nt
O=C(c1ccc([N+](=O)[O-])cc1)N1CCCC1	i	i	i	i	i	i	nt
CCc1ccccc1NC(=O)CN(C)C(=O)CSc1nn(-c2ccc(F)cc2)c(=S)s1	18	i	i	i	i	i	i
O=C(CSc1nc(O)c(C2CCCCC2)c(=O)[nH]1)NCC1CCCO1 (stereo not drawn)	17.2	i	i	i	i	i	i
SMILES	SIAE inh	DDE Tn7 FP inh	DDE Tn6 FP inh	mABHD4 FP	HTRA1 inh	TCR-CD3 inh	SIAE inh conf
COc1ccc(/C(C)=N/NC(=O)Cc2cc(=O)[nH][nH]2)cc1OC	i	i	i	i	nt	nt	nt
CN(C)c1ccc(/C=[N+](\[O-])C2N(c3ccccc3)C(=S)SC2(C)C)cc1 (stereo not drawn)	26	i	i	i	i	i	i
COCC(=O)Nc1c(C(=O)Nc2ccc3c(c2)OCO3)oc2ccccc12	i	i	i	i	i	i	nt
COc1ccccc1NC(=S)N/N=C1\CC(C)(C)Oc2ccc(O)cc21	34	i	i	i	i	i	i
O=C(NC1CCCCC1)c1sc(=S)n2c1[nH]c(=O)c1ccccc12	i	i	i	i	i	i	nt
COc1cc(/C=N/NC(=O)c2ccc(COc3cc(C)ccc3C(C)C)cc2)cc(OC)c1O	22	i	i	i	i	i	i
Cc1c(C(=O)N2CCN(c3ccccn3)CC2)cccc1[N+](=O)[O-]	18.5	i	i	i	i	i	i
Cc1[nH]c2ccccc2c1N=Nc1cccc(C(=O)O)c1	i	i	i	i	i	i	nt
FC(F)(F)c1ccccc1C(C#Cc1ccccc1)NCc1ccc2c(c1)OCO2 (stereo not drawn)	i	i	i	i	nt	nt	nt
O=S(=O)(c1ccc(Br)cc1Cl)N1CCN(CCO)CC1	i	i	i	i	i	i	nt
Cc1cccc(-n2c(-c3ccccc3)c[nH]c2=S)c1C	i	i	i	i	i	i	nt
CCC(=O)Oc1ccc(C/C(=N\O)c2ccc(O)cc2O)o1	37	i	i	i	i	i	28
COc1ccc(NC(=O)CN(C)C(=O)CCSc2ccc(F)cc2)cc1	19	i	i	i	i	i	i
CC(=O)OC[C@H]1O[C@H](C#Cc2ccc(C(C)(C)C)cc2)C=C[C@H]1OC(=O)Nc1ccccc1	i	i	i	i	nt	i	nt
N#Cc1ccccc1CSc1nc(O)cc(=O)[nH]1	17	i	i	i	i	i	i
C[C@@H](NC(=O)C[C@H]1CC[C@H]2[C@@H](COc3ccc(NC(=O)Nc4ccccc4)cc3C(=O)N2C)O1)c1ccccc1	i	i	i	i	nt	nt	nt
COC1=C[C@H](C(=O)NCCOC(C)=O)[C@H](C)[C@@H](c2ccccc2)CC1=O	i	i	i	i	nt	nt	nt
CCCCCC(=O)Nc1ccc(-c2csc(N)n2)cc1	17.8	i	i	i	i	i	i
O=C(Nc1nnc(-c2cccs2)o1)c1ccco1	19.4	i	i	i	i	i	i
Oc1ccc(Cl)cc1/C=C/c1ccc2cccc(O)c2n1	i	i	i	i	i	i	nt
c1ccc2c(c1)Nc1cc3ccccc3cc1S2	i	i	i	i	i	i	nt
NC(=O)C1CCN(c2nc(-c3ccc(OCc4ccccc4)cc3)cs2)CC1	i	i	i	i	nt	nt	nt
COCCNC(=O)C(c1ccc(F)cc1)N(Cc1ccccc1)C(=O)CCC(=O)Nc1ccccn1 (stereo not drawn)	i	i	i	i	i	i	nt
